Laboratory results: ChEMBL document CHEMBL1137710, “Synthesis and in vitro antitumor activity of new quinoxaline derivatives” (2009)

Experiments:
Assay type in all cases: functional
NCI-H460 [1] = experiment: Anticancer activity against human NCI-H460 cells assessed as cell growth at 100 uM after 48 hrs by sulforhodamine B assay; conditions: NCI-H460, 48 h, read-out: Activity
CCRF-CEM = experiment: Growth inhibition of human CCRF-CEM cells after 48 hrs by sulforhodamine B assay
Outline: (§1)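 NCI 60-human-tumor-cell-line panel, with compounds tested over a 5-log dose range. Values are taken from dose-response curves as log10 molar concentrations: GI50 is 50% net growth inhibition, TGI is total growth inhibition, and LC50 is 50% net cell death.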

HL-60(TB) = experiment: Growth inhibition of human HL-60(TB) cells after 48 hrs by sulforhodamine B assay; conditions: HL-60, 48 h
Outline: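 Tested only on compounds active in a three-line prescreen, in the NCI 60-human-tumour-cell-line panel over a 5-log dose range. Values come from dose–response curves as log10 molar GI50, the concentration inhibiting 50% net cell growth. Log10 TGI (total growth inhibition) and log10 LC50 (50% net cell death) were derived too. Mean graph midpoints include insensitive lines at the highest concentration tested.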

SR = experiment: Growth inhibition of human SR cells after 48 hrs by sulforhodamine B assay
Outline: (§2)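 Run in the NCI 60-human-tumour-cell-line panel, tested over a 5-log dose range. Dose–response curves gave three values per cell line, each as a log10 molar concentration: GI50 (50% inhibition of net cell growth), TGI (total inhibition of net growth) and LC50 (50% net cell death). The mean graph midpoint is the arithmetic mean over all lines, with insensitive lines entered at the highest concentration tested.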

A549 = experiment: Growth inhibition of human A549 cells after 48 hrs by sulforhodamine B assay; conditions: A549, 48 h; outline: as §1
EKVX = experiment: Growth inhibition of human EKVX cells after 48 hrs by sulforhodamine B assay; outline: as §1
HOP-62 = experiment: Growth inhibition of human HOP62 cells after 48 hrs by sulforhodamine B assay; conditions: HOP-62, 48 h; outline: as §1
HOP-92 = experiment: Growth inhibition of human HOP92 cells after 48 hrs by sulforhodamine B assay; conditions: HOP-92, 48 h; outline: as §1
NCI-H226 = experiment: Growth inhibition of human NCI-H226 cells after 48 hrs by sulforhodamine B assay; conditions: NCI-H226, 48 h; outline: as §1
NCI-H460 [2] = experiment: Growth inhibition of human NCI-H460 cells after 48 hrs by sulforhodamine B assay; conditions: NCI-H460, 48 h; outline: as §1
HCT-15 = experiment: Growth inhibition of human HCT15 cells after 48 hrs by sulforhodamine B assay; conditions: HCT-15, 48 h; outline: as §1
HT-29 = experiment: Growth inhibition of human HT-29 cells after 48 hrs by sulforhodamine B assay; conditions: HT-29, 48 h; outline: as §1
KM12 = experiment: Growth inhibition of human KM12 cells after 48 hrs by sulforhodamine B assay; conditions: KM12, 48 h; outline: as §1
SNB-75 = experiment: Growth inhibition of human SNB75 cells after 48 hrs by sulforhodamine B assay; conditions: SNB-75, 48 h; outline: as §2
Malme-3M = experiment: Growth inhibition of human MALME-3M cells after 48 hrs by sulforhodamine B assay; outline: as §1
UACC-257 = experiment: Growth inhibition of human UACC257 cells after 48 hrs by sulforhodamine B assay; conditions: UACC-257, 48 h; outline: as §2
IGROV-1 = experiment: Growth inhibition of human IGROV1 cells after 48 hrs by sulforhodamine B assay; conditions: IGROV-1, 48 h; outline: as §1
OVCAR-8 = experiment: Growth inhibition of human OVCAR8 cells after 48 hrs by sulforhodamine B assay; conditions: OVCAR-8, 48 h; outline: as §1
SK-OV-3 = experiment: Growth inhibition of human SKOV3 cells after 48 hrs by sulforhodamine B assay; conditions: SK-OV-3, 48 h; outline: as §1
A498 = experiment: Growth inhibition of human A498 cells after 48 hrs by sulforhodamine B assay; conditions: A498, 48 h; outline: as §1
ACHN = experiment: Growth inhibition of human ACHN cells after 48 hrs by sulforhodamine B assay
SN12C = experiment: Growth inhibition of human SN12C cells after 48 hrs by sulforhodamine B assay; outline: as §2
TK-10 = experiment: Growth inhibition of human TK10 cells after 48 hrs by sulforhodamine B assay; conditions: TK-10, 48 h; outline: as §2
UO-31 = experiment: Growth inhibition of human UO31 cells after 48 hrs by sulforhodamine B assay; conditions: UO-31, 48 h; outline: as §2
PC-3 = experiment: Growth inhibition of human PC3 cells after 48 hrs by sulforhodamine B assay; conditions: PC-3, 48 h; outline: as §1
DU-145 = experiment: Growth inhibition of human DU145 cells after 48 hrs by sulforhodamine B assay; conditions: DU-145, 48 h; outline: as §1
BT-549 = experiment: Growth inhibition of human BT549 cells after 48 hrs by sulforhodamine B assay; conditions: BT-549, 48 h; outline: as §1
T47D = experiment: Growth inhibition of human T47D cells after 48 hrs by sulforhodamine B assay; outline: as §2
MCF7 = experiment: Growth inhibition of human MCF7 cells after 48 hrs by sulforhodamine B assay; conditions: MCF7, 48 h; outline: as §1
[3] = read-out: pLC50 (the source's name) (converted)

COc1cc(OC)cc(Oc2nc3cc(N)cc(N)c3nc2-c2ccccc2)c1 showed a growth at 100 µM (NCI-H460 [1]) of 2%, a GI50 (CCRF-CEM) of 1.95 µM and a TGI (CCRF-CEM; read-out: pTGI (converted)) of 8.71 µM. For the same compound, the GI50 (HL-60(TB)) was 3.09 µM, the TGI (HL-60(TB); read-out: pTGI (converted)) was 25.7 µM and the GI50 (SR) was 1.86 µM. The TGI (SR; read-out: pTGI (converted)) was 28.8 µM, the GI50 (A549) was 2.88 µM and the TGI (A549; read-out: pTGI (converted)) was 13.2 µM. It also gave a GI50 (EKVX) of 3.8 µM, a TGI (EKVX; read-out: pTGI (converted)) of 19.5 µM and a GI50 (HOP-62) of 2.14 µM. The TGI (HOP-62; read-out: pTGI (converted)) was 12.9 µM, the GI50 (HOP-92) was 1.35 µM and the TGI (HOP-92; read-out: pTGI (converted)) was 8.91 µM. It also gave a GI50 (NCI-H226) of 6.61 µM, a TGI (NCI-H226; read-out: pTGI (converted)) of 42.7 µM and a GI50 (NCI-H460 [2]) of 2.95 µM. The TGI (NCI-H460 [2]; read-out: pTGI (converted)) was 12.6 µM, the GI50 (HCT-15) was 2.04 µM and the TGI (HCT-15; read-out: pTGI (converted)) was 12.3 µM. The GI50 (HT-29) was 4.37 µM, the TGI (HT-29; read-out: pTGI (converted)) was 17.8 µM and the GI50 (KM12) was 1.02 µM. It also gave a TGI (KM12; read-out: pTGI (converted)) of 6.03 µM, a GI50 (SNB-75) of 0.126 µM and a TGI (SNB-75; read-out: pTGI (converted)) of 2.69 µM. It also gave a GI50 (Malme-3M) of 0.427 µM, a CC50 (Malme-3M; [3]) of 30.2 µM and a TGI (Malme-3M; read-out: pTGI (converted)) of 5.13 µM. It also gave a GI50 (UACC-257) of 2.19 µM, a CC50 (UACC-257; [3]) of 37.2 µM and a TGI (UACC-257; read-out: pTGI (converted)) of 12.3 µM. For the same compound, the GI50 (IGROV-1) was 2.63 µM, the CC50 (IGROV-1; [3]) was 38 µM and the TGI (IGROV-1; read-out: pTGI (converted)) was 12.3 µM. For the same compound, the GI50 (OVCAR-8) was 2.88 µM, the CC50 (OVCAR-8; [3]) was 50.1 µM and the TGI (OVCAR-8; read-out: pTGI (converted)) was 16.2 µM. For the same compound, the GI50 (SK-OV-3) was 3.47 µM, the CC50 (SK-OV-3; [3]) was 69.2 µM and the TGI (SK-OV-3; read-out: pTGI (converted)) was 16.2 µM. For the same compound, the GI50 (A498) was greater than 100 µM, the CC50 (A498; [3]) was greater than 100 µM and the TGI (A498; read-out: pTGI (converted)) was greater than 100 µM. It also gave a GI50 (ACHN) of 14.8 µM, a TGI (ACHN; read-out: pTGI (converted)) of 33.9 µM and a GI50 (SN12C) of 17 µM. The CC50 (SN12C; [3]) was 69.2 µM, the TGI (SN12C; read-out: pTGI (converted)) was 34.7 µM and the GI50 (TK-10) was 28.2 µM. The CC50 (TK-10; [3]) was greater than 100 µM, the TGI (TK-10; read-out: pTGI (converted)) was 57.5 µM and the GI50 (UO-31) was 11.5 µM. It also gave a CC50 (UO-31; [3]) of 72.4 µM, a TGI (UO-31; read-out: pTGI (converted)) of 28.8 µM and a GI50 (PC-3) of 10.2 µM. It also gave a CC50 (PC-3; [3]) of 72.4 µM, a TGI (PC-3; read-out: pTGI (converted)) of 27.5 µM and a GI50 (DU-145) of 21.9 µM. The CC50 (DU-145; [3]) was greater than 100 µM, the TGI (DU-145; read-out: pTGI (converted)) was 57.5 µM and the GI50 (BT-549) was 1.48 µM. It also gave a CC50 (BT-549; [3]) of 38 µM, a TGI (BT-549; read-out: pTGI (converted)) of 6.92 µM and a GI50 (T47D) of 2.34 µM. For the same compound, the CC50 (T47D; [3]) was 51.3 µM, the TGI (T47D; read-out: pTGI (converted)) was 9.12 µM and the GI50 (MCF7) was 1.7 µM. The CC50 (MCF7; [3]) was 14.5 µM and the TGI (MCF7; read-out: pTGI (converted)) was 4.57 µM.
